How the values were obtained:
[1] = Selectivity index, ratio of IC50 for human HL7702 cells to IC50 for human NCI-H1650 cells; format: toxicity
Summary of the method: (§1)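 Selectivity index taken as the logarithm of the ratio of the HL7702 IC50 to the cancer-line IC50. […] Not calculated when an IC50 was lacking.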

L02 = experiment: Cytotoxicity against human HL7702 cells assessed as reduction in cell viability after 72 hrs by MTT assay; format: cell-based; conditions: L02, 72 h
Summary of the method: (§2)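 Cells in RPMI 1640 with 10% heat-inactivated FBS and penicillin/streptomycin at 37 °C, 5% CO2. Seeded at 4000 per well, adhered overnight, then exposed to graded compound concentrations in triplicate wells for 72 h. MTT (5 mg/mL stock) added for 4 h, dissolved in DMSO, A490 read. IC50 is the concentration reducing viability by 50% versus untreated control.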

NCI-H460 = experiment: Cytotoxicity against human H460 cells assessed as reduction in cell viability after 72 hrs by MTT assay; format: functional, cell-based; conditions: NCI-H460, 72 h; summary of the method: as §2
A549 [2] = experiment: Cytotoxicity against human A549 cells assessed as reduction in cell viability after 72 hrs by MTT assay; format: functional, cell-based; conditions: A549, 72 h; summary of the method: as §2
[3] = Selectivity index, ratio of IC50 for human HL7702 cells to IC50 for human A549 cells; format: toxicity; summary of the method: as §1
[4] = Selectivity index, ratio of IC50 for human HL7702 cells to IC50 for human NCI-H1975 cells; format: toxicity; summary of the method: as §1
[5] = Selectivity index, ratio of IC50 for human HL7702 cells to IC50 for human H460 cells; format: toxicity; summary of the method: as §1
NCI-H1975 = experiment: Cytotoxicity against human NCI-H1975 cells assessed as reduction in cell viability after 72 hrs by MTT assay; format: functional, cell-based; conditions: NCI-H1975, 72 h; summary of the method: as §2
NCI-H1650 = experiment: Cytotoxicity against human NCI-H1650 cells assessed as reduction in cell viability after 72 hrs by MTT assay; format: functional, cell-based; conditions: NCI-H1650, 72 h; summary of the method: as §2
A549 [6] = experiment: Anticlonogenic activity against human A549 cells assessed as inhibition of clonogenic growth at 3 uM incubated for 2 days followed by replacement of growth media and measured after 8 days by crystal violet staining-based assay relative to control; format: functional
Summary of the method: (§3)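 A549 cells grown in 1640 medium with 10% heat-inactivated FBS at 37 °C, 5% CO2. Seeded at 1000 cells per well, then exposed to drug or left untreated. Medium, with or without drug, replaced after 2 days. 8 days later colonies fixed with 1% methanol and 1% formaldehyde, stained with 0.5% crystal violet and photographed. Percent inhibition expressed relative to control.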

A549 [7] = experiment: Anticlonogenic activity against human A549 cells assessed as inhibition of clonogenic growth at 9 uM incubated for 2 days followed by replacement of growth media and measured after 8 days by crystal violet staining-based assay relative to control; format: functional; summary of the method: as §3

Structure (SMILES): COc1cc(/C=C2\CNC/C(=C\c3cc(OC)c(OC)c(OC)c3)C2=O)cc(OC)c1OC
- log(RatioIC50) [1]: 0.26
- IC50 (L02): 7.6 µM
- IC50 (NCI-H460): 1.5 µM
- IC50 (A549 [2]): 1.2 µM
- log(RatioIC50) [3]: 0.8
- log(RatioIC50) [4]: 0.28
- log(RatioIC50) [5]: 0.7
- IC50 (NCI-H1975): 4 µM
- IC50 (NCI-H1650): 4.2 µM

Structure (SMILES): CCN1C/C(=C\c2cc(OC)c(OC)c(OC)c2)C(=O)/C(=C/c2cc(OC)c(OC)c(OC)c2)C1
- log(RatioIC50) [1]: 0.19
- IC50 (L02): 12.8 µM
- IC50 (NCI-H460): 4.9 µM
- IC50 (A549 [2]): 4.2 µM
- log(RatioIC50) [3]: 0.48
- log(RatioIC50) [4]: 0.29
- log(RatioIC50) [5]: 0.42
- IC50 (NCI-H1975): 6.5 µM
- IC50 (NCI-H1650): 8.2 µM

Structure (SMILES): COc1cc(/C=C2\CN(C(=O)CCC(=O)O)C/C(=C\c3cc(OC)c(OC)c(OC)c3)C2=O)cc(OC)c1OC
- IC50 (L02): > 60 µM
- IC50 (NCI-H460): > 60 µM
- IC50 (A549 [2]): 17.9 µM
- IC50 (NCI-H1975): > 60 µM
- IC50 (NCI-H1650): > 60 µM

Structure (SMILES): COc1cc(/C=C2\CN(C(=O)c3ccccc3F)C/C(=C\c3cc(OC)c(OC)c(OC)c3)C2=O)cc(OC)c1OC
- log(RatioIC50) [1]: 0.36
- IC50 (L02): 4.4 µM
- IC50 (NCI-H460): 1.5 µM
- IC50 (A549 [2]): 0.7 µM
- log(RatioIC50) [3]: 0.8
- log(RatioIC50) [4]: 0.5
- log(RatioIC50) [5]: 0.47
- IC50 (NCI-H1975): 1.4 µM
- IC50 (NCI-H1650): 1.9 µM

Structure (SMILES): COc1ccc(/C=C2\CNC/C(=C\c3ccc(OC)c(OC)c3)C2=O)cc1OC
- log(RatioIC50) [1]: -0.04
- IC50 (L02): 15.1 µM
- IC50 (NCI-H460): 6.4 µM
- IC50 (A549 [2]): 2.9 µM
- log(RatioIC50) [3]: 0.72
- log(RatioIC50) [4]: 0.17
- log(RatioIC50) [5]: 0.37
- IC50 (NCI-H1975): 10.3 µM
- IC50 (NCI-H1650): 16.7 µM

Structure (SMILES): Cc1ccc2nc(NCCN)c3ncc(C)n3c2c1 [BMS-345541]
- log(RatioIC50) [1]: 0.22
- IC50 (L02): 15.3 µM
- IC50 (NCI-H460): 2.8 µM
- IC50 (A549 [2]): 8.6 µM
- log(RatioIC50) [3]: 0.25
- log(RatioIC50) [4]: 0.28
- log(RatioIC50) [5]: 0.74
- IC50 (NCI-H1975): 8 µM
- IC50 (NCI-H1650): 9.3 µM

Structure (SMILES): COc1cc(/C=C2\CN(C(=O)C(C)C)C/C(=C\c3cc(OC)c(OC)c(OC)c3)C2=O)cc(OC)c1OC
- log(RatioIC50) [1]: 0.05
- IC50 (L02): 12.2 µM
- IC50 (NCI-H460): 2 µM
- IC50 (A549 [2]): 0.8 µM
- log(RatioIC50) [3]: 1.18
- log(RatioIC50) [4]: 0.81
- log(RatioIC50) [5]: 0.79
- IC50 (NCI-H1975): 1.9 µM
- IC50 (NCI-H1650): 10.8 µM

Structure (SMILES): CCN1C/C(=C\c2ccc(OC)c(OC)c2)C(=O)/C(=C/c2ccc(OC)c(OC)c2)C1
- log(RatioIC50) [1]: -0.09
- IC50 (L02): 9.8 µM
- IC50 (NCI-H460): 3.6 µM
- IC50 (A549 [2]): 3.6 µM
- log(RatioIC50) [3]: 0.43
- log(RatioIC50) [4]: 0.06
- log(RatioIC50) [5]: 0.43
- IC50 (NCI-H1975): 8.5 µM
- IC50 (NCI-H1650): 12 µM

Structure (SMILES): CCCN1C/C(=C\c2ccc(OC)c(OC)c2)C(=O)/C(=C/c2ccc(OC)c(OC)c2)C1
- log(RatioIC50) [1]: 0.12
- IC50 (L02): 21 µM
- IC50 (NCI-H460): 4.1 µM
- IC50 (A549 [2]): 4.2 µM
- log(RatioIC50) [3]: 0.7
- log(RatioIC50) [4]: 0.27
- log(RatioIC50) [5]: 0.71
- IC50 (NCI-H1975): 11.2 µM
- IC50 (NCI-H1650): 16 µM

Structure (SMILES): O=C1/C(=C/c2ccccc2F)CNC/C1=C\c1ccccc1F
- log(RatioIC50) [1]: 0.48
- IC50 (L02): 5.1 µM
- IC50 (NCI-H460): 1.2 µM
- IC50 (A549 [2]): 2.4 µM
- log(RatioIC50) [3]: 0.33
- log(RatioIC50) [4]: 0.59
- log(RatioIC50) [5]: 0.63
- IC50 (NCI-H1975): 1.3 µM
- IC50 (NCI-H1650): 1.7 µM

Structure (SMILES): COc1cc(/C=C/C(=O)CC(=O)/C=C/c2ccc(O)c(OC)c2)ccc1O [CURCUMIN]
- log(RatioIC50) [1]: -0.45
- IC50 (L02): 7.2 µM
- IC50 (NCI-H460): 8.5 µM
- IC50 (A549 [2]): 6.8 µM
- log(RatioIC50) [3]: 0.02
- log(RatioIC50) [4]: 0.71
- log(RatioIC50) [5]: -0.07
- IC50 (NCI-H1975): 1.4 µM

Structure (SMILES): O=c1[nH]cc(F)c(=O)[nH]1 [FLUOROURACIL]
- inhibition at 3 µM (A549 [6]): 38%
- inhibition at 9 µM (A549 [7]): 70%

Structure (SMILES): COc1ccc(/C=C2\CN(C)C/C(=C\c3ccc(OC)c(OC)c3)C2=O)cc1OC
- log(RatioIC50) [1]: 0.31
- IC50 (L02): 18.2 µM
- IC50 (NCI-H460): 3.1 µM
- IC50 (A549 [2]): 1.3 µM
- log(RatioIC50) [3]: 1.15
- log(RatioIC50) [4]: 0.44
- log(RatioIC50) [5]: 0.77
- IC50 (NCI-H1975): 6.6 µM
- IC50 (NCI-H1650): 9 µM

Structure (SMILES): CCC(=O)N1C/C(=C\c2cc(OC)c(OC)c(OC)c2)C(=O)/C(=C/c2cc(OC)c(OC)c(OC)c2)C1
- log(RatioIC50) [1]: -0.02
- IC50 (L02): 4.2 µM
- IC50 (NCI-H460): 2.7 µM
- IC50 (A549 [2]): 0.8 µM
- log(RatioIC50) [3]: 0.72
- log(RatioIC50) [4]: 0.39
- log(RatioIC50) [5]: 0.19
- IC50 (NCI-H1975): 1.7 µM
- IC50 (NCI-H1650): 4.4 µM

From ChEMBL document CHEMBL4152210, “Design, synthesis, anti-lung cancer activity, and chemosensitization of tumor-selective MCACs based on ROS-mediated JNK pathway activation and NF-κB pathway inhibition” (Eur J Med Chem, 2018)
